# NF-kB neuron act: NF-kB expression increase, human neuronal cells | NF-kB reporter expression; hits give high values | fold change at 12.5 µM | 190,000 compounds, 1.6% hits | AID 1239; in the data active means fold change above about 3.3
# AHR act: activators of human aryl hydrocarbon receptor. P35869. AHR-responsive luciferase reporter cells, luminescence. activation, % at 5 µM. 320,000 compounds, 2.5% hits; in the data active means activation above about 47%;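 further: 0% = vehicle wells and 100% = reference agonist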
# APP 5'UTR act: APP 5'UTR luciferase reporter activation | AID 1276 | SH-SY5Y APP 5'UTR luciferase reporter, luminescence; zero percent = DMSO vehicle wells | activation, % at 2 µM | 190,000 compounds, 1% hits;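 active means activation above a set limit, based on mean plus 3 SD of controls, cut at about 140% in these data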
# MDM2 E3 inh: blocks human Mdm2 ubiquitin ligase activity | cell-based MDM2 ubiquitination luciferase reporter, 2 h; 0 = plate control, 100 = twice control, blank-subtracted | signal enhancement, % at 5 µM | 210,000 compounds, 0.11% hits;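 active means signal enhancement of 30% or more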;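 further: luminescence tracks abundance of the self-degrading MDM2-luciferase fusion protein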
# Target sequence (Q00987 whole entry, looked up, the tested form may be a part): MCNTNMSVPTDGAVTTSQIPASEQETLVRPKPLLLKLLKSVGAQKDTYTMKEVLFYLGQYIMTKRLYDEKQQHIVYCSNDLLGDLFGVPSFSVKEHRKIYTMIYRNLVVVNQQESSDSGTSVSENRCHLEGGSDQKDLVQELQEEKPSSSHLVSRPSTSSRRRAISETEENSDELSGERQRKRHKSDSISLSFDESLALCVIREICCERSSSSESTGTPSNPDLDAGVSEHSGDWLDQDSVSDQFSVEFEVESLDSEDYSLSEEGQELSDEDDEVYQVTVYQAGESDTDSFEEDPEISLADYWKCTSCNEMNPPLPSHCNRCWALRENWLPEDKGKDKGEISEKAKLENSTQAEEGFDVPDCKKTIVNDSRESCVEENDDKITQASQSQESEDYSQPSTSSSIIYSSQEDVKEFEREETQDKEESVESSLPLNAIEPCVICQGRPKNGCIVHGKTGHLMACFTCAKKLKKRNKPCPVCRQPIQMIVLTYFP
#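 system = mammalian cells stably expressing self-ubiquitinating, self-degrading MDM2 E3–luciferase fusion | quantity = 2000 cells per well seeded | incubation = 4 h cell settling then 2 h compound exposure, 37 °C | signal = SteadyLite luminescence, 15 min reagent step | benchmarks = plate control and blank wells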
# STAT1 activator: increases IFN-gamma driven STAT1 reporter signal; NIH 3T3 STAT1-luciferase reporter, luminescence; 100% = IFN-gamma alone, no compound; activation (% of control), % at 5.5 µM; 200,000 compounds, 2.6% hits; AID 932;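 active means activation above the screen-wide mean activation plus 3 SD, cut at about 130% in these data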;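 further: raw ratio to IFN-gamma control signal so 100% means no change and 0% no light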
# PERK inhibitor: blocks human PERK kinase; Q9NZJ5; CHO PERK-DD fusion, SEAP luminescence translation reporter; inhibition, % at 5.6 µM; 220,000 compounds, 0.17% hits; AID 1416;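 active means inhibition above the mean inhibition of all tested compounds plus 3 SD, set separately per screening campaign, cut at about 2.9% in these data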;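 further: PERK kinase domain activated by AP20187 dimerizer at 100 nM; 0% = DMSO with dimerizer and 100% = rapamycin at 8.4 µM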
# * hit, by the source's call; . = not tested or not shown; ! = not active in a repeat. A selection: hits, their analogues and other compounds. The true share with any hit is near 4.5%.
SMILES,NF-kB neuron act,AHR act,APP 5'UTR act,MDM2 E3 inh,STAT1 activator,PERK inhibitor
COc1ccc(S(=O)(=O)N2CCC(C(=O)NCCC(=O)NC3CC3)CC2)cc1,.,1.0,.,.,.,.
C/C(=N\Nc1nc2ccccc2[nH]1)c1ccc(N2CCOCC2)cc1,2,76.3*,44.1,-29.8,85.1,-0.8
CCCOc1ccc(CSCCNC(=S)Nc2ccccc2)cc1,0.92,90.1*,-20.8,-14.2,94.5,-0.1
CCc1c(C)nc2cc(-c3ccc(OC)cc3)[nH]n2c1=O,2.26,31.9,111.9,-15.1,129.9*,-0.4
CC(=O)Nc1ccc(SCC(=O)c2cc(C)n(-c3ccccc3F)c2C)cc1,0.51,-3.0,78.1,-2.7,145.1*,0.1
O=C(c1ccccc1)C(O)C(c1ccccc1)N1CCOCC1 (stereo not drawn),.,-1.0,.,.,.,.
Cc1cccc(NC2SC(=O)N(c3ccccc3)C2=O)c1 (stereo not drawn),3.53*,2.0,42.5,-16.9,100.4,0.2
Cc1cccc(N(CC(=O)Nc2ccc(F)cc2)S(C)(=O)=O)c1,0.99,-1.6,2.1,-7.5,95.0,1.7
Cc1ccc(C(=O)c2ccccc2C(=O)OCC(=O)Nc2ccc(SC(F)F)cc2)cc1,0.91,15.8,-23.4,-14.9,100.7,-0.4
Cc1ccc(NC(=O)OCC(F)(F)C(F)F)cc1NC(=O)OCC(F)(F)C(F)F,0.86,55.0*,-3.3,-7.0,100.9,1.4
CCc1ccccc1N(C(=O)c1snc(C(N)=O)c1N)C(C(=O)NCC1CCCO1)c1ccc(C)o1 (stereo not drawn),.,79.1*,.,.,.,.
COc1ccc(C=NNc2ccc([N+](=O)[O-])cc2S(=O)(=O)Nc2ccccc2C(=O)O)cc1OC,.,-0.1,.,.,.,.
CSc1nc(O)c(C(c2ccccc2)c2c(O)nc(SC)[nH]c2=O)c(=O)[nH]1,.,-1.9,.,.,.,.
Cc1ccnc(NS(=O)(=O)c2ccc(NC(=O)c3ccc(C)o3)cc2)n1,0.98,2.5,7.4,-1.8,96.2,0.7
C[C@]12CCC(=O)C=C1CC[C@@H]1[C@@H]2[C@@H](O)C[C@@]2(C)[C@H]1CC[C@]2(O)C(=O)COC(=O)CCC(=O)O,1.01,4.3,69.6,.,129.0*!,2.7
Fc1ccc(/C=C/c2nnc(-c3cccs3)o2)cc1,4.17*,-4.7,82.5,-18.7,128.9*,0.7
O=S(=O)(Cc1cc(-c2ccc(Cl)cc2)no1)c1ccccc1,2.14,2.5,44.2,-6.9,135.0*,-0.8
COC(=O)Cc1c(OC)ccn(CCc2c[nH]c3ccccc23)c1=O,2.66,9.5,89.6,-14.6,136.1*,-0.6
CCOC(=O)COc1ccc(C2CC(C)=NN2c2ccccc2)cc1 (stereo not drawn),1.02,1.0,13.4,32.5*,104.3,1.1
O=C(Nc1nc2ccc(F)cc2s1)c1ccccn1,0.43,37.0,30.0,-68.3,34.7,-0.6
CCOc1ccc(Nc2nc3c(C)cccc3cc2C#N)cc1,.,50.1*,.,.,.,.
CN(CC(=O)Nc1ccccc1Br)C(=O)C(Cc1ccccc1)NC(=O)c1ccccc1 (stereo not drawn),.,-2.6,.,.,.,.
O=Cc1s/c(=N\S(=O)(=O)c2ccccc2)n(CCCCl)c1Cl,0.12,.,-94.7,28.9,136.3*,-0.1
O=C(O)CNc1nc(-c2ccccc2)nc2c1oc1ccccc12,.,20.6,.,0.6,.,1.0
C=CCNC(=O)COc1ccc(Br)cc1Cl,2.32,3.7,39.2,-15.7,131.9*,1.1
SMILES,NF-kB neuron act,AHR act,APP 5'UTR act,MDM2 E3 inh,STAT1 activator,PERK inhibitor
O=C(N/N=C/c1ccc(-c2ccc([N+](=O)[O-])cc2)o1)[C@H]1C[C@@H]1c1ccccc1,.,2.3,.,.,.,1.8
COc1ccc(NC(=O)CSc2nc3ccccc3nc2N2CCCC2)cc1,.,0.8,.,.,.,.
CCOC(=O)c1sc2nc(C)nc(N3CCN(c4ncccn4)CC3)c2c1C,1.15,1.0,-8.2,3.1,111.8,0.7
O=C(CSc1ccc2c(c1)OCCO2)N1CCN(c2ccccc2)CC1,.,-1.1,.,.,.,.
O=C(c1cccs1)N1CCC(c2ccccc2)C1 (stereo not drawn),2.44,-6.7,68.0,-4.6,134.7*,-0.1
Oc1ccc(/C=N/n2cc(-c3ccccc3)[nH]c2=S)cc1,1.26,64.2*,12.2,-11.6,108.2,1.0
CC(C)Cc1cc(C(=O)NCc2ccco2)no1,2.02,1.6,22.1,-0.6,130.1*,0.6
O=C(NCc1cccnc1)c1cccc(S(=O)(=O)Nc2cccc(Cl)c2)c1,.,0.9,.,.,.,.
O=C(Nc1ccccc1)N1CCC(c2ccccc2)C1 (stereo not drawn),3.06,-3.0,77.8,-6.8,138.0*,0.0
COc1ccc(-c2noc(-c3ccc(Cl)cc3[N+](=O)[O-])n2)cc1OC,1.92,17.0,42.1,1.4,103.0,-0.1
O=C(/C=C/c1ccccc1)c1ccc2c(c1)OCCCCO2,2.64,6.3,147.0*,-34.3,139.7*,-0.4
CC(=O)c1ccc(Nc2ncnc3c2oc2ccccc23)cc1,2.47,1.1,20.6,-12.0,161.3*,-0.9
CCn1nc(C)c(/C=N/NC(=O)c2ccoc2C)c1C,1.16,32.6,110.1,6.3,139.6*,1.1
O=C(Nc1cccc([N+](=O)[O-])c1)c1ccc(-c2ccccc2)cc1,1,-2.0,29.1,8.8,100.6,1.3
Cc1ccc(C2=C(O)c3ccccc3C(=O)C2=O)cc1,.,5.5,.,.,.,.
O=C(NCC(c1ccco1)N1CCOCC1)C1CCCCC1 (stereo not drawn),.,-1.4,.,.,.,.
CCOc1ccccc1NC(=O)Nc1ccc(Cl)cc1,0.89,52.7*,9.7,-28.7,90.4,1.0
COc1cc(OC)c2cc(C(=O)N/N=C/c3cccc(OC)c3O)[nH]c2c1,.,49.4*,.,-1.2,.,-0.1
O=C(N/N=C\CCc1ccccc1)c1ccco1,1.19,5.5,43.1,-10.1,133.7*,0.7
CCCc1c(C(=O)N/N=C/c2cccs2)nnn1-c1nonc1N,.,61.3*,.,.,.,.
CCCCCCCCS(=O)c1sc2nc(C)cc(C)c2c1N (stereo not drawn),1.19,15.4,-7.9,8.0,101.5,-0.1
O=C(N/N=C/c1sc(=O)[nH]c1-[n+]1ccccc1)c1ccccc1[O-],.,2.9,.,-9.1,.,0.7
CC1=C(C(=O)OC(C)(C)C)C(c2cccc3ccccc23)NC(=O)N1 (stereo not drawn),.,2.1,.,.,.,.
N#C/C(=C\c1ccc(-c2ccccc2C(=O)O)o1)c1nc2ccccc2[nH]1,.,14.4,.,.,.,.
COc1ccc(Nc2nc(N)nc(CSc3n[nH]c(-c4ccccc4)n3)n2)cc1,0.68,48.6*,-0.7,-10.5,101.6,0.0
SMILES,NF-kB neuron act,AHR act,APP 5'UTR act,MDM2 E3 inh,STAT1 activator,PERK inhibitor
O=C(/C=C\c1ccc(-c2cccc([N+](=O)[O-])c2)o1)N1CCOCC1,1.01,26.7,18.1,23.6,128.6*,1.1
O=C(Nc1ccon1)c1cc2c(s1)CCCC2,5.6*,2.9,163.8*,-37.4,133.1*,1.7
COc1ccc(NC(=O)Nc2ccc(F)c(Cl)c2)cc1,2.64,-0.2,106.3,17.2,111.8,0.4
O=C(c1ccco1)[C@@H]1[C@@H]2C(=O)N(c3ccc(F)cc3)C(=O)[C@@H]2C2c3ccccc3C=CN21 (stereo partly drawn),1.22,45.8,-6.7,8.8,103.9,3.0*
COc1cc2c(cc1OC)C(c1ccc(-c3ccc(Cl)c(Cl)c3)o1)=NCC2,0.45,63.3*,-1.0,-2.2,100.2,-1.4
COc1cccc(-c2cc(C(F)(F)F)n3nc(N)nc3n2)c1,1.18,68.5*,-9.7,4.4,99.3,0.6
Oc1c(/C=N/Nc2cccc3cccnc23)ccc2ccccc12,1.76,48.4*,86.9,-8.4,97.8,0.3

# From PubChem
